Calls of active or inactive are those of the source. No cut-off for these calls is given here.
Columns and labels:
[1] = Drug metabolism in rat liver microsomes assessed as N-((S)-4-amino-6-methylene-5-(4-phenoxyphenyl)-7,8-dihydro-6H-pyrimido[5,4-b]pyrrolizin-7-yl)-2,3-dihydroxypropanamide formation after 3 hrs; format: ADME, microsome
TMD8 [2] = experiment: Cell cycle arrest in human TMD8 cells assessed as accumulation at S phase at 1 nM after 48 hrs by propidium iodide staining-based flow cytometric method (reference value: 34.15%); format: functional
[3] = Tmax in rat at 3 mg/kg, po; format: ADME, organism-based; conditions: in vivo
How it was run: (§1)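 Rats were given compound at 1 mg/kg iv or 3 mg/kg po. Vehicle was DMSO, Tween 80 and normal saline. Values are the average of three determinations.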

TMD8 [4] = experiment: Cell cycle arrest in human TMD8 cells assessed as accumulation at G2 phase at 100 nM after 48 hrs by propidium iodide staining-based flow cytometric method (reference value: 14.53%); format: functional
[5] = target: T1, Tyrosine-protein kinase BTK (Homo sapiens, UniProt Q06187); experiment: Inhibition of recombinant human BTK using Poly(Glu, Tyr) 4:1 as substrate after 1 hr by ELISA
TMD8 [6] = experiment: Cell cycle arrest in human TMD8 cells assessed as accumulation at G1 phase at 100 nM after 48 hrs by propidium iodide staining-based flow cytometric method (reference value: 51.33%); format: functional
TMD8 [7] = experiment: Cell cycle arrest in human TMD8 cells assessed as accumulation at G1 phase at 10 nM after 48 hrs by propidium iodide staining-based flow cytometric method (reference value: 51.33%); format: functional
TMD8 [8] = experiment: Induction of apoptosis in human TMD8 cells assessed as early apoptotic cells at 1000 nM after 72 hrs by Annexin-FITC/propidium iodide staining-based flow cytometric method (reference value: 7.98%); format: functional
TMD8 [9] = experiment: Induction of apoptosis in human TMD8 cells assessed as late apoptotic cells at 100 nM after 72 hrs by Annexin-FITC/propidium iodide staining-based flow cytometric method (reference value: 3.2%); format: functional
[10] = target: T1, Tyrosine-protein kinase BTK; conditions: TMD8, 1 to 100 nM
TMD8 [11] = experiment: Antiproliferative activity against human TMD8 cells xenografted in CB17 SCID nude mouse assessed as decrease in Ki-67 expression at 15 mg/kg, […] by […] immunohistochemical analysis; format: functional, organism-based
Mus musculus = experiment: Toxicity in CB17 SCID nude mouse xenografted with human TMD8 cells assessed as change in body weight at 5 mg/kg, po qd administered for 13 consecutive days measured during compound dosing; format: organism-based; conditions: in vivo
How it was run: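 Female CB-17 SCID mice, 4-5 weeks old, were inoculated subcutaneously in the right axilla with about 2×10^6 TMD8 cells. At ~100-200 mm³ they were randomized (n = 6/group) and dosed orally once daily: vehicle for 13 days, 5 mg/kg/day for 13 days, 15 mg/kg/day for 17 days.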

[12] = Drug metabolism in mouse liver microsomes assessed as (S)-4-(4-(4,7-diamino-6-methylene-7,8-dihydro-6H-pyrimido[5,4-b]pyrrolizin-5-yl)phenoxy)phenol formation after 3 hrs; format: ADME, microsome
[13] = target: Epidermal growth factor receptor (Homo sapiens, UniProt P00533); experiment: Inhibition of recombinant human EGFR using Poly(Glu, Tyr) 4:1 as substrate after 1 hr by ELISA
How it was run: (§2)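 Kinase activity was measured by ELISA on wells precoated with 20 µg/mL poly(Glu,Tyr) 4:1. Enzyme was incubated with compound in 50 mM HEPES pH 7.4, 20 mM MgCl2, 0.1 mM MnCl2, 0.2 mM Na3VO4, 1 mM DTT with 5 µM ATP at 37 °C for 1 h. Phosphotyrosine was detected with PY99 antibody, HRP secondary and OPD, read at A492. IC50 is the mean of duplicates.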

Rattus norvegicus = experiment: Oral bioavailability in rat at 3 mg/kg; format: ADME, organism-based; conditions: in vivo; how it was run: as §1
[14] = target: Tyrosine-protein kinase Blk (Homo sapiens, UniProt P51451); experiment: Inhibition of recombinant human BLK using Poly(Glu, Tyr) 4:1 as substrate after 1 hr by ELISA
How it was run: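 Purchased active kinase incubated with compound on wells precoated with 20 µg/mL poly(Glu,Tyr) 4:1, in 50 mM HEPES pH 7.4, 20 mM MgCl2, 0.1 mM MnCl2, 0.2 mM Na3VO4, 1 mM DTT, 5 µM ATP, 37 °C, 1 h. Phosphotyrosine detected with PY99 antibody, HRP secondary, OPD, A492. IC50 as mean of duplicates.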

[15] = target: T2, Receptor-type tyrosine-protein kinase FLT3 (Homo sapiens, UniProt P36888); experiment: Inhibition of recombinant human FLT3 using Poly(Glu, Tyr) 4:1 as substrate after 1 hr by ELISA; how it was run: as §2
T2 sequence (P36888 whole entry): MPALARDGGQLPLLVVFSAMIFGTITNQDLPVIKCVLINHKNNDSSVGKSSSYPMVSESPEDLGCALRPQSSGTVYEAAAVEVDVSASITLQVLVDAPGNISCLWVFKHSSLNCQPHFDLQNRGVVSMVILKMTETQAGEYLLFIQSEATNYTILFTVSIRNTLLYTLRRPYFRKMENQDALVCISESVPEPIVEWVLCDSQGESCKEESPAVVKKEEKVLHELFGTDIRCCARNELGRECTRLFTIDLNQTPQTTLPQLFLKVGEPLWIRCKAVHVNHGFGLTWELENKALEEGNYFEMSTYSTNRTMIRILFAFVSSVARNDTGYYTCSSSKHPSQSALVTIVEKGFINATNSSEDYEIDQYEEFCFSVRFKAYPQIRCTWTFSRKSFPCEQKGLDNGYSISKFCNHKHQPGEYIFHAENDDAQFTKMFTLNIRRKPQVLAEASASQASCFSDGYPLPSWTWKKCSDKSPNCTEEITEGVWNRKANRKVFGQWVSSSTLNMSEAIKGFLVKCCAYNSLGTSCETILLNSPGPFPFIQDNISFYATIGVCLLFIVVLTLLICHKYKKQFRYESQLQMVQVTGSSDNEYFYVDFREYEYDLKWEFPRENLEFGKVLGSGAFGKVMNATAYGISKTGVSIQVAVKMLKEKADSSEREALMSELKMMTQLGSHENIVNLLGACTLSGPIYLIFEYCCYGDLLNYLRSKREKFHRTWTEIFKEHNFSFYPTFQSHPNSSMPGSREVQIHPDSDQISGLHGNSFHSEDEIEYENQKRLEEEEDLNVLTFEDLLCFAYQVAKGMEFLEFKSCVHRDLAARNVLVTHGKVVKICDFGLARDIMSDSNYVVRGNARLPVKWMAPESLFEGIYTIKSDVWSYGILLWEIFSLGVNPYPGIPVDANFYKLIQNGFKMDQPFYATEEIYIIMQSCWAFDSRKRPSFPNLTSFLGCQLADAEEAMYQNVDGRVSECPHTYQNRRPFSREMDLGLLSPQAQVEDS

TMD8 [16] = experiment: Induction of apoptosis in human TMD8 cells assessed as early apoptotic cells at 100 nM after 72 hrs by Annexin-FITC/propidium iodide staining-based flow cytometric method (reference value: 7.98%); format: functional
[17] = Drug metabolism in mouse liver microsomes assessed as (S)-N-(4-amino-5-(4-(4-hydroxyphenoxy)phenyl)-6-methylene-7,8-dihydro-6H-pyrimido[5,4-b]pyrrolizin-7-yl)acrylamide formation after 3 hrs; format: ADME, microsome

T1 sequence (Q06187 whole entry): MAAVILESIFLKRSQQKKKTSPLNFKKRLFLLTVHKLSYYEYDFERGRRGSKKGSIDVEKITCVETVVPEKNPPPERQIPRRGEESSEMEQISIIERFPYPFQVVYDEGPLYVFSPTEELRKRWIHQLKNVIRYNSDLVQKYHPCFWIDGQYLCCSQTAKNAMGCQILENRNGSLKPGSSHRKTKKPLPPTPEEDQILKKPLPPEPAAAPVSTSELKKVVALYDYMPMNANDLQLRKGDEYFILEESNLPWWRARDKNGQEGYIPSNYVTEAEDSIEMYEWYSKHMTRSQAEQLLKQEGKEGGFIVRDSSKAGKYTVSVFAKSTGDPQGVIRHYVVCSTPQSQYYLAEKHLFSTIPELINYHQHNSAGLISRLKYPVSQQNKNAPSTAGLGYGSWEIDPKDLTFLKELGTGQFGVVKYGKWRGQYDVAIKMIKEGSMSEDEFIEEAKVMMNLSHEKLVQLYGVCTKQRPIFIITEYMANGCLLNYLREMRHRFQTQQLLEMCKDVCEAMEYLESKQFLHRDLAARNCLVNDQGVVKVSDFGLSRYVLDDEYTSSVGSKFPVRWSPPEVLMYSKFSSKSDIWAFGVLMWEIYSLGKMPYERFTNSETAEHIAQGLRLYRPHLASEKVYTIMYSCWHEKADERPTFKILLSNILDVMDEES
Chain of Tyrosine-protein kinase Blk (P51451 whole entry): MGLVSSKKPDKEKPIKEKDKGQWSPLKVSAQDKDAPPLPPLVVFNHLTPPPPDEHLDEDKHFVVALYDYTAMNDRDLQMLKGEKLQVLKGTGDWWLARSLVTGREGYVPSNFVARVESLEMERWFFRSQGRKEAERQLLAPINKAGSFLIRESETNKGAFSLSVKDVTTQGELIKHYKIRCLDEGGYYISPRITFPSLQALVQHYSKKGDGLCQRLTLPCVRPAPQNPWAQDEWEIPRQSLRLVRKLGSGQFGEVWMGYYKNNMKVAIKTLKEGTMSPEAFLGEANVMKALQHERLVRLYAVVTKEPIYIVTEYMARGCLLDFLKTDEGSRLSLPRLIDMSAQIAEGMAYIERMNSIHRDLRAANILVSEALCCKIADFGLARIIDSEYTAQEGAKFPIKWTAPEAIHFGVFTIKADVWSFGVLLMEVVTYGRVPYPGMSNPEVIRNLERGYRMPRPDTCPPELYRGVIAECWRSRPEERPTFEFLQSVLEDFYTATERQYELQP
Chain of Epidermal growth factor receptor (P00533 whole entry): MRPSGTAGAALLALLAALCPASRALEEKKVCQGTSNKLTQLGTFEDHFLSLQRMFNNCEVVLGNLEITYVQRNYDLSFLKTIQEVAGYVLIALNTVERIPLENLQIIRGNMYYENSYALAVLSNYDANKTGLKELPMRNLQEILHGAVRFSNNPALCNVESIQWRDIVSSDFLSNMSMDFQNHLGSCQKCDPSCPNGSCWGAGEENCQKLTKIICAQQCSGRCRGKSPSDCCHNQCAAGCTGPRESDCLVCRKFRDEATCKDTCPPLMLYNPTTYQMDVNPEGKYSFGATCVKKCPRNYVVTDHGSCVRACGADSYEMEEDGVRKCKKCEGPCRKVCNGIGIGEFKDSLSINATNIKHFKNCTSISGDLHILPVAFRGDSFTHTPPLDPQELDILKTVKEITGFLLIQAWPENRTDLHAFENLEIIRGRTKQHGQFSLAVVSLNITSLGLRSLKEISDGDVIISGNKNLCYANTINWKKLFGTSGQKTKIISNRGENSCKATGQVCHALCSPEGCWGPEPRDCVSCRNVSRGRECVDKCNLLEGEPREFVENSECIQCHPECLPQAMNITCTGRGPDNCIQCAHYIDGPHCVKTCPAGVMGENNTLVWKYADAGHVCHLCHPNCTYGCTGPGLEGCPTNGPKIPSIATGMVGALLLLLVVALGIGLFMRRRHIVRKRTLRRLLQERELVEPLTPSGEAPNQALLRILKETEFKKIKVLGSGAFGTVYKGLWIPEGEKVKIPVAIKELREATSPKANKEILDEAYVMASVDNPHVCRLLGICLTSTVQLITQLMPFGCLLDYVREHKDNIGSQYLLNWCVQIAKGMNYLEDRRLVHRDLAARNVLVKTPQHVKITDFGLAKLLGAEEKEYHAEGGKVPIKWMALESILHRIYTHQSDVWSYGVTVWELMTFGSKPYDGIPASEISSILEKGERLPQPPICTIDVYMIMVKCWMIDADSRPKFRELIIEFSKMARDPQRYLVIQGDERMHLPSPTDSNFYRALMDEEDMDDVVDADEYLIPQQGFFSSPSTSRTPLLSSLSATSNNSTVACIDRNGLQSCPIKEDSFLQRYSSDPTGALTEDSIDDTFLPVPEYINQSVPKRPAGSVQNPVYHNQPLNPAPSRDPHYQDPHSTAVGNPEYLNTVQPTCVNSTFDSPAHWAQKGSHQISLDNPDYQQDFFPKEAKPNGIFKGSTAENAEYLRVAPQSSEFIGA

Drug metabolism [1]: Metabolite_Detected | Tmax [3]: 15 min | IC50 [5]: 0.4 nM | inhibition [10]: Active | Drug metabolism [12]: Metabolite_Detected | IC50 [13]: 1.3 nM | F (Rattus norvegicus): 18.3% | IC50 [14]: 0.2 nM | IC50 [15]: 55 nM | Drug metabolism [17]: Metabolite_Detected
Structure (SMILES): C=CC(=O)N[C@@H]1Cn2c(c(-c3ccc(Oc4ccccc4)cc3)c3c(N)ncnc32)C1=C
Activity (TMD8 [2]): 25.22% | Activity (TMD8 [4]): 10.04% | Activity (TMD8 [6]): 77.17% | Activity (TMD8 [7]): 76.32% | Activity (TMD8 [8]): 51.1% | Activity (TMD8 [9]): 14.8% | Activity (TMD8 [11]): Active | Activity (Mus musculus): Non-Toxic | Activity (TMD8 [16]): 34.5%
